Measured values taken from ChEMBL document CHEMBL3272008, “Synthesis and biological actions of 2-substituted quinolizidines” (J Med Chem, 1976).
Calls of active or inactive are those of the source. The calls are words filed in the database; no cut-off is given here.

Columns and labels:
Mus musculus [1] = assay: Depression of spontaneous motor activity in Swiss-Webster mouse at 50 mg/kg, ip by photocell cage test relative to control; format: functional; settings: route intraperitoneal
In short: (§1)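 Compound was dissolved in minimal 1.5 M NaH2PO4, diluted with water and given ip. Two mice given the same dose went into each of three photocell actophotometer cages 10 min after the rotarod test started. Counts were taken over 15 min, starting 5 min after placement. A factorial design across cages cancelled differences between units. Results were given as % of control, with significance by Student's t test (p < 0.05).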

Mus musculus [2] = assay: Depression of forced motor activity in Swiss-Webster mouse at 50 mg/kg, ip after 30 mins by rotarod test relative to control; format: functional; settings: route intraperitoneal
In short: (§2)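 Mice were dosed ip with vehicle or compound dissolved in a minimum of 1.5 M NaH2PO4 and diluted with water. On the rotarod, speed was 4 rpm for 30 sec, then 6 rpm for 30 sec, then increased every 30 sec up to a maximum of 50 rpm until the fall. Each mouse had four trials, two per day on two consecutive days, spaced 4–6 hr apart. The fourth trial was run 30 min after dosing. The read-out was trial time (sec) as % of control, with significance by Student's t test (p < 0.05).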

Mus musculus [3] = assay: Depression of forced motor activity in Swiss-Webster mouse at 25 mg/kg, ip after 30 mins by rotarod test relative to control; format: functional; settings: route intraperitoneal; in short: as §2
Mus musculus [4] = assay: Depression of spontaneous motor activity in Swiss-Webster mouse at 25 mg/kg, ip by photocell cage test relative to control; format: functional; settings: route intraperitoneal; in short: as §1
Mus musculus [5] = assay: Depression of forced motor activity in Swiss-Webster mouse at 12.5 mg/kg, ip after 30 mins by rotarod test relative to control; format: functional; settings: route intraperitoneal; in short: as §2
[6] = Acute toxicity in ip dosed Swiss-Webster mouse administered as single dose after 7 days; format: organism-based; settings: in vivo
In short: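 Mice given a single ip dose at each of four dose levels; lethality followed over 7 days; LD50 with 95% confidence limits estimated by the method of Weil. Compounds dissolved in minimal 1.5 M NaH2PO4, diluted with water; haloperidol in minimal 50% (w/v) tartaric acid-water.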

Mus musculus [7] = assay: Depression of spontaneous motor activity in ip dosed Swiss-Webster mouse by photocell cage test relative to control; format: functional, organism-based; in short: as §1
Mus musculus [8] = assay: Depression of spontaneous motor activity in Swiss-Webster mouse at 12.5 mg/kg, ip by photocell cage test relative to control; format: functional; settings: route intraperitoneal; in short: as §1
Rattus norvegicus [9] = assay: Reduction in grip strength in Wistar rat at 20 mg/kg, ip after 0.5 to 1 hr; format: functional, organism-based; design: dose 20 mg/kg
In short: (§3)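 Male Wistar rats (175–225 g) were injected ip, with three treated rats and one control per dose. Compounds were in minimal 1.5 M NaH2PO4 diluted with water; the reference drug was in minimal 50% (w/v) tartaric acid-water. Gross behavior was observed. Respiratory rate, heart rate, rectal temperature and pupil size were measured at time points after dosing.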

Mus musculus [10] = assay: Depression of spontaneous motor activity in Swiss-Webster mouse at 15 mg/kg, ip by photocell cage test relative to control; format: functional; settings: route intraperitoneal
In short: (§4)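 Spontaneous activity in three photocell cages: two mice given the same ip dose placed per cage 10 min after rotarod start; 15-min count begun 5 min after placement. Each dose run in factorial design across all three cages to offset unit sensitivity. Counts expressed as % of control; Student's t test, p < 0.05.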

Rattus norvegicus [11] = assay: Reduction of respiration rate in Wistar rat at 1 to 6 mg/kg, ip after 0.5 to 1 hr; format: functional, organism-based; settings: 20 mg/kg, in the assay text read “20 mg/kg” for “1 to 6 mg/kg”; in short: as §3
Mus musculus [12] = assay: Depression of forced motor activity in ip dosed Swiss-Webster mouse after 30 mins by rotarod test relative to control; format: functional, organism-based; in short: as §2
Rattus norvegicus [13] = assay: Induction of ptosis in Wistar rat at 20 mg/kg, ip after 10 mins to 3 hrs; format: functional, organism-based; design: dose 20 mg/kg; in short: as §3
Mus musculus [14] = assay: Depression of spontaneous motor activity in Swiss-Webster mouse at 60 mg/kg, ip by photocell cage test relative to control; format: functional; settings: route intraperitoneal; in short: as §4
Mus musculus [15] = assay: Depression of forced motor activity in Swiss-Webster mouse at 15 mg/kg, ip after 30 mins by rotarod test relative to control; format: functional; settings: route intraperitoneal
In short: (§5)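 Rotarod in mice: rod at 4 rpm for 30 sec, 6 rpm next 30 sec, then stepped up every 30 sec (max 50 rpm) until fall. Six mice at a time, four trials (two per day, 4–6 hr apart, two consecutive days); vehicle or compound ip 30 min before fourth trial. Time on rod as % of control; Student's t test, p < 0.05.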

Mus musculus [16] = assay: Depression of forced motor activity in Swiss-Webster mouse at 60 mg/kg, ip after 30 mins by rotarod test relative to control; format: functional; settings: route intraperitoneal; in short: as §5
Rattus norvegicus [17] = assay: Reduction in startle response in Wistar rat at 20 mg/kg, ip after 0.5 to 1 hr; format: functional, organism-based; design: dose 20 mg/kg; in short: as §3
Mus musculus [18] = assay: Depression of forced motor activity in Swiss-Webster mouse at 30 mg/kg, ip after 30 mins by rotarod test relative to control; format: functional; settings: route intraperitoneal; in short: as §5
Mus musculus [19] = assay: Depression of spontaneous motor activity in Swiss-Webster mouse at 30 mg/kg, ip by photocell cage test relative to control; format: functional; settings: route intraperitoneal; in short: as §4
Rattus norvegicus [20] = assay: Depression of motor activity in Wistar rat at 20 mg/kg, ip after 0.5 to 1 hr; format: functional, organism-based; design: dose 20 mg/kg; in short: as §3
Rattus norvegicus [21] = assay: Reduction in body temperature in Wistar rat at 20 mg/kg, ip relative to control; format: functional; settings: route intraperitoneal; in short: as §3
Rattus norvegicus [22] = assay: Reduction of heart rate in Wistar rat at 1 to 6 mg/kg, ip after 0.5 to 1 hr; format: functional, organism-based; settings: 20 mg/kg, in the assay text read “20 mg/kg” for “1 to 6 mg/kg”; in short: as §3
Mus musculus [23] = assay: Depression of forced motor activity in Swiss-Webster mouse at 5 mg/kg, ip after 30 mins by rotarod test relative to control; format: functional; settings: route intraperitoneal; in short: as §5
Mus musculus [24] = assay: Acute toxicity in ip dosed Swiss-Webster mouse assessed as tremor administered as single dose after 72 hrs; format: organism-based; settings: in vivo
Mus musculus [25] = assay: Acute toxicity in ip dosed Swiss-Webster mouse assessed as death administered as single dose after 72 hrs; format: organism-based; settings: in vivo
Rattus norvegicus [26] = assay: Induction of ptosis in Wistar rat at 1 to 6 mg/kg, ip; format: functional, organism-based; settings: in the assay text read “6 mg/kg” for “1 to 6 mg/kg”; in short: as §3
Rattus norvegicus [27] = assay: Depression of motor activity in Wistar rat at 1 to 6 mg/kg, ip; format: functional, organism-based; in short: as §3
Mus musculus [28] = assay: Depression of spontaneous motor activity in Swiss-Webster mouse at 10 mg/kg, ip by photocell cage test relative to control; format: functional; settings: route intraperitoneal; in short: as §4
Mus musculus [29] = assay: Depression of forced motor activity in Swiss-Webster mouse at 10 mg/kg, ip after 30 mins by rotarod test relative to control; format: functional; settings: route intraperitoneal; in short: as §5
Rattus norvegicus [30] = assay: Reduction in body temperature in Wistar rat at 1 to 6 mg/kg, ip relative to control; format: functional; settings: dose mg/kg 6; route intraperitoneal; in the assay text read “6 mg/kg” for “1 to 6 mg/kg”; in short: as §3
Mus musculus [31] = assay: Depression of spontaneous motor activity in Swiss-Webster mouse at 5 mg/kg, ip by photocell cage test relative to control; format: functional; settings: route intraperitoneal; in short: as §4
Mus musculus [32] = assay: Depression of forced motor activity in Swiss-Webster mouse at 2.5 mg/kg, ip after 30 mins by rotarod test relative to control; format: functional; settings: route intraperitoneal; in short: as §2
Mus musculus [33] = assay: Acute toxicity in ip dosed Swiss-Webster mouse assessed as ataxia administered as single dose after 72 hrs; format: organism-based; settings: in vivo
Mus musculus [34] = assay: Depression of spontaneous motor activity in Swiss-Webster mouse at 2.5 mg/kg, ip by photocell cage test relative to control; format: functional; settings: route intraperitoneal; in short: as §1

O[C@]1(c2cccc(Cl)c2)CCN2CCCCC2C1 (single isomer, unassigned)
Activity (Mus musculus [1]): 74.3%
Activity (Mus musculus [2]): 34.3%
Activity (Mus musculus [3]): 83.6%
Activity (Mus musculus [4]): 89.9%
Activity (Mus musculus [5]): 88.6%
LD50 at 168 h [6]: 134 mg/kg

O[C@]1(c2ccc(C(F)(F)F)cc2)CCN2CCCCC2C1 (single isomer, unassigned)
Activity (Mus musculus [1]): 17.5%
Activity (Mus musculus [2]): 31.5%
Activity (Mus musculus [7]): Dose-dependent effect
Activity (Mus musculus [3]): 100.6%
Activity (Mus musculus [4]): 39.3%
Activity (Mus musculus [8]): 90%
Activity (Mus musculus [5]): 115.2%
LD50 at 168 h [6]: 125 mg/kg

O=C(c1ccc(F)cc1)[C@@H]1CCN2CCCC[C@@H]2C1 (single isomer, unassigned)
Activity (Rattus norvegicus [9]): Active
Activity (Mus musculus [10]): 2.5%
Activity (Rattus norvegicus [11]): Active
Activity (Mus musculus [12]): Dose-dependent effect
Activity (Rattus norvegicus [13]): Active
Activity (Mus musculus [7]): Dose-dependent effect
Activity (Mus musculus [14]): 0%
Activity (Mus musculus [15]): 26.5%
Activity (Mus musculus [16]): 4.8%
Activity (Rattus norvegicus [17]): Active
Activity (Mus musculus [18]): 15.2%
LD50 at 168 h [6]: 193 mg/kg
Activity (Mus musculus [19]): 9.6%
Activity (Rattus norvegicus [20]): Active
T (Rattus norvegicus [21]): 3 °C
Activity (Rattus norvegicus [22]): Active

O[C@]1(c2cccc(C(F)(F)F)c2)CCN2CCCCC2C1 (single isomer, unassigned)
Activity (Mus musculus [1]): 35.4%
Activity (Mus musculus [2]): 56.6%
Activity (Mus musculus [7]): Dose-dependent effect
Activity (Mus musculus [3]): 98.1%
Activity (Mus musculus [4]): 45.1%
Activity (Mus musculus [8]): 70.3%
Activity (Mus musculus [5]): 107.2%
LD50 at 168 h [6]: 137 mg/kg

O=C(CCCN1CCC(O)(c2ccc(Cl)cc2)CC1)c1ccc(F)cc1 [HALOPERIDOL]
Activity (Mus musculus [23]): 79.4%
Activity (Mus musculus [24]): Toxic
Activity (Mus musculus [25]): Toxic
Activity (Rattus norvegicus [26]): Active
Activity (Rattus norvegicus [27]): Active
Activity (Mus musculus [28]): 0.2%
Activity (Mus musculus [29]): 26.4%
LD50 at 168 h [6]: 49.7 mg/kg
T (Rattus norvegicus [30]): 2 °C
Activity (Mus musculus [31]): 13%
Activity (Mus musculus [32]): 99.3%
Activity (Mus musculus [33]): Toxic
Activity (Mus musculus [34]): 27.6%
